Reference: ChEMBL document CHEMBL2203154, “Synthesis, characterization and biological studies of diosgenyl analogues” (Bioorg Med Chem Lett, 2012)

Columns and labels:
HepG2 = experiment: Cytotoxicity against human HepG2 cells after 48 hrs by MTT assay; type: functional, cell-based; settings: HepG2, 48 h
Summary of the method: (§1)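 MTT assay on tumor cells exposed to compound for 48 h. IC50 is the concentration (μM) that inhibits growth by 50% relative to untreated cells. Values are means of at least 3 independent assays per compound.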

Mus musculus [1] = experiment: Antiinflammatory activity in Kunming mouse assessed as inhibition of xylene-induced ear edema at 100 mg/kg, po administered for 3 days followed by xylene-challenge at 2 hrs post-last dose measured after 1 hr relative to vehicle-treated control; type: functional
Summary of the method: (§2)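 Oral gavage in mice, test compounds suspended in 0.5% CMC at 100 mg/kg; aspirin group at 50 mg/kg. Ear edema induced with xylene; inhibition calculated versus the CMC vehicle group. Ten animals per group; data as mean ± SD, with significance versus CMC at p<0.05 or p<0.01.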

[2] = Cytotoxicity against mouse C26 cells after 48 hrs by MTT assay; type: functional, cell-based; settings: C26, 48 h; summary of the method: as §1
MDA-MB-231 = experiment: Cytotoxicity against human MDA-MB-231 cells after 48 hrs by MTT assay; type: functional, cell-based; settings: MDA-MB-231, 48 h; summary of the method: as §1
Mus musculus [3] = experiment: Antiinflammatory activity in Kunming mouse assessed as inhibition of xylene-induced ear edema at 50 mg/kg, po administered for 3 days followed by xylene-challenge at 2 hrs post-last dose measured after 1 hr relative to vehicle-treated control; type: functional; summary of the method: as §2

SMILES | IC50 (HepG2) | inhibition in vivo at 100 mg/kg (Mus musculus [1]) | IC50 [2] | IC50 (MDA-MB-231) | inhibition in vivo at 50 mg/kg (Mus musculus [3])
C[C@@H]1CC[C@@]2(OC1)O[C@H]1C[C@H]3[C@@H]4CC=C5C[C@@H](OC(=O)[C@H](C)NC(=O)c6ccccc6O)CC[C@]5(C)[C@H]4CC[C@]3(C)[C@H]1[C@@H]2C | > 50 µM | 35.8% | > 50 µM | > 50 µM | 
C[C@@H]1CC[C@@]2(OC1)O[C@H]1C[C@H]3[C@@H]4CC=C5C[C@@H](OC(=O)CC[C@@H](N)C(=O)O[C@H]6CC[C@@]7(C)C(=CC[C@H]8[C@@H]9C[C@@H]%10O[C@]%11(CC[C@@H](C)CO%11)[C@@H](C)[C@@H]%10[C@@]9(C)CC[C@@H]87)C6)CC[C@]5(C)[C@H]4CC[C@]3(C)[C@H]1[C@@H]2C | > 50 µM | 19.1% | > 50 µM | > 50 µM | 
C[C@@H]1CC[C@@]2(OC1)O[C@H]1C[C@H]3[C@@H]4CC=C5C[C@@H](OC(=O)CN)CC[C@]5(C)[C@H]4CC[C@]3(C)[C@H]1[C@@H]2C [GLYCINE DIOSGENYL ESTER] | > 50 µM | 30.6% | > 50 µM | 48.2 µM | 
C[C@@H]1CC[C@@]2(OC1)O[C@H]1C[C@H]3[C@@H]4CC=C5C[C@@H](O[C@@H]6O[C@H](CO)[C@@H](O[C@@H]7O[C@H](CO)[C@@H](O)[C@H](O)[C@H]7O)[C@H](O)[C@H]6O[C@@H]6O[C@@H](C)[C@H](O)[C@@H](O)[C@H]6O)CC[C@]5(C)[C@H]4CC[C@]3(C)[C@H]1[C@@H]2C [DELTONIN] | 7.66 µM |  | 1.22 µM | 1.58 µM | 
CC(=O)Oc1ccccc1C(=O)NCC(=O)O[C@H]1CC[C@@]2(C)C(=CC[C@H]3[C@@H]4C[C@@H]5O[C@]6(CC[C@@H](C)CO6)[C@@H](C)[C@@H]5[C@@]4(C)CC[C@@H]32)C1 | > 50 µM | 39.1% | > 50 µM | > 50 µM | 
CC(=O)Oc1ccccc1C(=O)O [ASPIRIN] |  |  |  |  | 31.9%
C[C@@H]1CC[C@@]2(OC1)O[C@H]1C[C@H]3[C@@H]4CC=C5C[C@@H](OC(=O)CCCCCN)CC[C@]5(C)[C@H]4CC[C@]3(C)[C@H]1[C@@H]2C | 14.6 µM | 38.6% | 4.7 µM | 7.6 µM | 
C[C@@H]1CC[C@@]2(OC1)O[C@H]1C[C@H]3[C@@H]4CC=C5C[C@@H](O)CC[C@]5(C)[C@H]4CC[C@]3(C)[C@H]1[C@@H]2C [DISOGENIN] | > 50 µM | 32.2% | > 50 µM | > 50 µM | 
C[C@@H]1CC[C@@]2(OC1)O[C@H]1C[C@H]3[C@@H]4CC=C5C[C@@H](OC(=O)CC[C@@H](NC(=O)c6ccccc6O)C(=O)O[C@H]6CC[C@@]7(C)C(=CC[C@H]8[C@@H]9C[C@@H]%10O[C@]%11(CC[C@@H](C)CO%11)[C@@H](C)[C@@H]%10[C@@]9(C)CC[C@@H]87)C6)CC[C@]5(C)[C@H]4CC[C@]3(C)[C@H]1[C@@H]2C | > 50 µM | 30.1% | > 50 µM | > 50 µM | 
C[C@@H]1CC[C@@]2(OC1)O[C@H]1C[C@H]3[C@@H]4CC=C5C[C@@H](OC(=O)[C@H](C)N)CC[C@]5(C)[C@H]4CC[C@]3(C)[C@H]1[C@@H]2C | > 50 µM | 28.6% | > 50 µM | > 50 µM | 
C[C@@H]1CC[C@@]2(OC1)O[C@H]1C[C@H]3[C@@H]4CC=C5C[C@@H](OC(=O)CCCCCNC(=O)c6ccccc6O)CC[C@]5(C)[C@H]4CC[C@]3(C)[C@H]1[C@@H]2C | > 50 µM | 42.6% | > 50 µM | > 50 µM | 
CC(=O)Oc1ccccc1C(=O)O[C@H]1CC[C@@]2(C)C(=CC[C@H]3[C@@H]4C[C@@H]5O[C@]6(CC[C@@H](C)CO6)[C@@H](C)[C@@H]5[C@@]4(C)CC[C@@H]32)C1 | > 50 µM | 46.5% | > 50 µM | > 50 µM | 
